How the values were obtained:
[1] = Selectivity index, ratio of IC50 for human Huh7ET cells to EC50 for Hepatitis C virus; format: toxicity, cell-based, Huh-7; conditions: read-out: Ratio IC50/EC50
Method in brief: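 SI taken as IC50 (CytoTox-1 viability, Huh 7 ET replicon cells, 72 h) divided by EC50 (replicon luciferase, same cells and exposure); each from four-replicate averages.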

[2] = Cytotoxicity against human Huh7ET cells by CytoTox-one cell proliferation assay; format: cell-based; conditions: Huh-7
Method in brief: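 Parallel plate of replicon Huh 7 ET cells (5000/well, DMEM without G418), compounds from DMSO stocks diluted in DMEM, 72 h. Viability by tetrazolium-based CytoTox-1 proliferation assay. Mean of four replicates; IC50 = concentration decreasing cell viability by 50%.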

[3] = test system: Hepatitis C virus; assay: Antiviral activity against Hepatitis C virus infected in human Huh7ET cells assessed as inhibition of dicistronic viral RNA replication after 72 hrs by luciferase reporter gene assay; format: functional, organism-based, Hepacivirus hominis; conditions: Huh-7, 72 h
Method in brief: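 HCV replicon Huh 7 ET cells seeded 5000/well in DMEM without G418 overnight; compounds dissolved in DMSO, diluted in DMEM, dose-response. After 72 h, replicon-derived luciferase read by Steady-Glo. Mean of four replicates; EC50 = concentration inhibiting HCV RNA replication by 50%.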

[4] = test system: Hepatitis C virus; assay: Antiviral activity against Hepatitis C virus infected in human Huh7ET cells assessed as inhibition of dicistronic viral RNA replication at 20 uM after 72 hrs by luciferase reporter gene assay; format: functional, Hepacivirus hominis, Huh-7; parameters: scale not given: the % may be the effect or the level left
Method in brief: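 Primary screen at single 20 μM in replicon Huh 7 ET cells (5000/well, DMEM without G418, overnight seeding). After 72 h exposure, replicon luciferase measured with Steady-Glo. Value expressed as percent inhibition relative to control cells.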

[5] = Cytotoxicity against human Huh7ET cells at 20 uM by CytoTox-one cell proliferation assay; format: cell-based; conditions: huh-7, 20 µM
Method in brief: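 Huh 7 ET replicon cells exposed to single 20 μM for 72 h in primary screen; viability by tetrazolium-based CytoTox-1 assay, reported as percent relative to control cells.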

SMILES | EC50 [3] [µM] | selectivity ratio [1] | IC50 [2] [µM] | Activity [4] [%] | Cell viability relative to control [5] [%]
O=c1cnc2cc(N3CCOCC3)c(Nc3nc(-c4ccccc4)cs3)cc2[nH]1 | 5.19 | 11.2 | 58.3 | – | –
CN(c1cc2c(cc1Nc1nc(-c3ccccc3)cs1)NC(=O)CS2)C1CCCCC1 | > 20 | < 0.69 | 13.8 | – | –
CCCN(CCC)c1cc2ncc(=O)[nH]c2cc1Nc1nc(-c2ccccc2)cs1 | 3.81 | 8.3 | 31.6 | – | –
CN(c1cc2c(cc1Nc1nc(-c3ccccc3)cs1)[nH]c(=O)c1cccn12)C1CCCCC1 | 1.82 | 9.9 | 18 | – | –
O=c1cnc2cc(N3CCN(c4ccc(F)cc4)CC3)c(Nc3nc(-c4ccccc4)cs3)cc2[nH]1 | – | – | – | 35 | 84.3
CN(c1cc2c(cc1Nc1nc(-c3ccccc3)cs1)NC(=O)CO2)C1CCCCC1 | 15.4 | 1.1 | 17.5 | – | –
Cc1nc2cc(N(C)C3CCCCC3)c(Nc3nc(-c4ccccc4)cs3)cc2[nH]c1=O | 3.91 | 3.15 | 12.3 | – | –
O=c1cnc2cc(N3CCCCC3)c(Nc3nc(-c4ccccc4)cs3)cc2[nH]1 | – | – | – | 9 | 35.1
CN(c1cc2c(cc1Nc1nc(-c3ccccc3)cs1)NC(=O)C1CCCCN21)C1CCCCC1 (centres undefined) | 1.19 | 9.27 | 11 | – | –
CN(c1cc2nc(Cc3ccccc3)c(=O)[nH]c2cc1Nc1nc(-c2ccccc2)cs1)C1CCCCC1 | > 20 | < 2.1 | 42 | – | –
CN(c1cc2ncc(=O)[nH]c2cc1N1C(=O)CN(c2cccc3ccccc23)C1=S)C1CCCCC1 | 13.1 | 0.85 | 11.2 | – | –
O=c1cnc2cc(OC3CCCCC3)c(Nc3nc(-c4ccccc4)cs3)cc2[nH]1 | – | – | – | 4.9 | 74.4
CN(c1cc2ncc(=O)[nH]c2cc1N1CC(=O)N(c2ccccc2)C1=S)C1CCCCC1 | 2.21 | 1.4 | 2.99 | – | –
CC(C)Cc1nc2cc(N(C)C3CCCCC3)c(Nc3nc(-c4ccccc4)cs3)cc2[nH]c1=O | 4.19 | 7.9 | 33.3 | – | –
CN1CCN(c2cc3ncc(=O)[nH]c3cc2Nc2nc(-c3ccccc3)cs2)CC1 | 4.59 | 2.2 | 10.2 | – | –
COc1cc(C(=O)NC(=S)Nc2cc3[nH]c(=O)cnc3cc2N(C)C2CCCCC2)cc(OC)c1OC | 5.16 | 3.1 | 15.9 | – | –
CCOC(=O)C1CCN(c2cc3ncc(=O)[nH]c3cc2Nc2nc(-c3ccccc3)cs2)CC1 | – | – | – | 37.6 | 59.6
CN(c1cc2ncc(=O)[nH]c2cc1Nc1nc(-c2ccc(-c3ccccc3)cc2)cs1)C1CCCCC1 | > 20 | < 4.1 | 82 | – | –
CN(c1ccccc1)c1cc2ncc(=O)[nH]c2cc1Nc1nc(-c2ccccc2)cs1 | 4.61 | 3.4 | 15.9 | – | –
CC(C)c1nc2cc(N(C)C3CCCCC3)c(Nc3nc(-c4ccccc4)cs3)cc2[nH]c1=O | 8.62 | 7.8 | 67.4 | – | –
CCN(CC)c1cc2ncc(=O)[nH]c2cc1Nc1nc(-c2ccccc2)cs1 | 1.27 | 17.9 | 22.8 | – | –
CSCCc1nc2cc(N(C)C3CCCCC3)c(Nc3nc(-c4ccccc4)cs3)cc2[nH]c1=O | > 20 | < 4.3 | 86 | – | –
CN(C)c1cc2ncc(=O)[nH]c2cc1Nc1nc(-c2ccccc2)cs1 | > 20 | < 2.9 | 57.5 | – | –

Continued, in another order:

EC50 [3] [µM] | SMILES | selectivity ratio [1] | IC50 [2] [µM] | Activity [4] [%] | Cell viability relative to control [5] [%]
> 20 | CN(c1cc2ncc(=O)[nH]c2cc1NC(=S)Nc1ccc(F)cc1)C1CCCCC1 | < 3.2 | 64.3 | – | –
5.39 | CN(c1cc2ncc(=O)[nH]c2cc1Nc1nc(-c2ccc(Cl)cc2)cs1)C1CCCCC1 | 3.1 | 16.7 | – | –
6.77 | CN(c1cc2ncc(=O)[nH]c2cc1NC(=S)NC(=O)/C=C/c1ccccc1)C1CCCCC1 | 1.6 | 11 | – | –
2.97 | CN(c1cc2ncc(=O)[nH]c2cc1NC(=S)NC(=O)c1ccc(F)cc1)C1CCCCC1 | 3.8 | 11.4 | – | –
8.12 | CN(c1cc2ncc(=O)[nH]c2cc1Nc1nc(C(F)(F)F)cs1)C1CCCCC1 | 4.6 | 37.4 | – | –
> 20 | CN(c1cc2ncc(=O)[nH]c2cc1NC(=S)Nc1cccc(C(F)(F)F)c1)C1CCCCC1 | < 3.9 | 78.4 | – | –
> 20 | CN(c1cc2ncc(=O)[nH]c2cc1Nc1nc(-c2ccc3c(c2)OCO3)cs1)C1CCCCC1 | < 3.1 | 61.2 | – | –
> 20 | CN(c1cc2ncc(=O)[nH]c2cc1NC(=N)NCc1ccccn1)C1CCCCC1 | < 2.4 | 48.6 | – | –
12.2 | CN(c1cc2ncc(=O)[nH]c2cc1Nc1nc(-c2ccco2)cs1)C1CCCCC1 | 1 | 11.9 | – | –
4.57 | CN(c1cc2ncc(=O)[nH]c2cc1Nc1nc2c(s1)Cc1ccccc1-2)C1CCCCC1 | 2.39 | 10.9 | – | –
5.48 | CN(c1cc2ncc(=O)[nH]c2cc1NC(=S)NC(=O)c1cccc2ccccc12)C1CCCCC1 | 1.82 | 9.98 | – | –
5.49 | CN(c1cc2ncc(=O)[nH]c2cc1Nc1nc(-c2cccnc2)cs1)C1CCCCC1 | 2.09 | 11.5 | – | –
> 20 | CN(c1cc2ncc(=O)[nH]c2cc1NC(=N)NCc1cccc(C(F)(F)F)c1)C1CCCCC1 | < 2.7 | 54 | – | –
11.4 | CN(c1cc2ncc(=O)[nH]c2cc1NC(=O)Nc1ccccc1)C1CCCCC1 | 0.5 | 5.52 | – | –
11.4 | CN(c1cc2ncc(=O)[nH]c2cc1NC(=N)NCc1ccccc1)C1CCCCC1 | 0.87 | 9.94 | – | –
1.8 | CN(c1cc2ncc(=O)[nH]c2cc1NC(=S)NC(=O)c1ccco1)C1CCCCC1 | 9.6 | 17.3 | – | –
4.08 | CN(c1cc2ncc(=O)[nH]c2cc1NC(=S)NC(=O)c1cccc(C(F)(F)F)c1)C1CCCCC1 | 7.5 | 31.5 | – | –

EC50 [3] [µM] | SMILES | selectivity ratio [1] | IC50 [2] [µM] | Activity [4] [%] | Cell viability relative to control [5] [%]
3.94 | CN(c1cc2ncc(=O)[nH]c2cc1NC(=N)NCc1ccc(Cl)cc1)C1CCCCC1 | 1.12 | 4.4 | – | –
6.8 | CN(c1cc2ncc(=O)[nH]c2cc1Nc1nc(-c2cccc3ccccc23)cs1)C1CCCCC1 | 8.4 | 57.4 | – | –
> 20 | CN(c1cc2ncc(=O)[nH]c2cc1NC(=S)Nc1ccccc1)C1CCCCC1 | < 2.8 | 49.6 | – | –
> 20 | COc1ccc(-c2csc(Nc3cc4[nH]c(=O)cnc4cc3N(C)C3CCCCC3)n2)cc1 | < 0.75 | 15 | – | –
2.42 | CN(c1cc2ncc(=O)[nH]c2cc1NC(=S)NC(=O)c1ccccc1)C1CCCCC1 | 4.57 | 11.1 | – | –
3.97 | CN(c1cc2ncc(=O)[nH]c2cc1NC(=N)NCc1ccc(OC(F)(F)F)cc1)C1CCCCC1 | 0.9 | 3.7 | – | –
5.26 | CN(c1cc2ncc(=O)[nH]c2cc1Nc1nc(-c2ccc(F)cc2)cs1)C1CCCCC1 | 1.9 | 9.92 | – | –
2.33 | CN(c1cc2ncc(=O)[nH]c2cc1NC(=S)NC(=O)c1ccc(OC(F)(F)F)cc1)C1CCCCC1 | 2.78 | 6.47 | – | –
> 20 | CN(c1cc2ncc(=O)[nH]c2cc1Nc1nc(-c2cccs2)cs1)C1CCCCC1 | < 3.6 | 71.3 | – | –
16.4 | CN(c1cc2ncc(=O)[nH]c2cc1NC(=S)NC(=O)c1ccc(Cl)nc1)C1CCCCC1 | 2.1 | 34.5 | – | –
12.8 | CN(c1cc2ncc(=O)[nH]c2cc1NC(=N)NCc1ccc(F)cc1)C1CCCCC1 | 0.8 | 10.2 | – | –
6.07 | CN(c1cc2ncc(=O)[nH]c2cc1Nc1nc(-c2ccc(C#N)cc2)cs1)C1CCCCC1 | 2.98 | 18.1 | – | –
9.84 | CN(c1cc2ncc(=O)[nH]c2cc1NC(=O)Nc1cccc2ccccc12)C1CCCCC1 | 0.5 | 5.33 | – | –
> 20 | COc1ccc(CNC(=N)Nc2cc3[nH]c(=O)cnc3cc2N(C)C2CCCCC2)cc1 | < 0.98 | 19.5 | – | –
> 20 | CN(c1cc2ncc(=O)[nH]c2cc1NC(=S)Nc1cccc2ccccc12)C1CCCCC1 | < 2.2 | 43.6 | – | –
3.27 | Cc1ccsc1C(=O)NC(=S)Nc1cc2[nH]c(=O)cnc2cc1N(C)C1CCCCC1 | 3.84 | 12.6 | – | –

— ChEMBL document CHEMBL1811767, “Quinoxalin-2(1H)-one derivatives as inhibitors against hepatitis C virus” (J Med Chem, 2011)
